Test results: the M2OR odorant receptor database

Legend:
Conditions in all cases: stereoisomer not certain
UniProt Q8VG49 = molecular target: T1, UniProt Q8VG49
T1 sequence (whole entry): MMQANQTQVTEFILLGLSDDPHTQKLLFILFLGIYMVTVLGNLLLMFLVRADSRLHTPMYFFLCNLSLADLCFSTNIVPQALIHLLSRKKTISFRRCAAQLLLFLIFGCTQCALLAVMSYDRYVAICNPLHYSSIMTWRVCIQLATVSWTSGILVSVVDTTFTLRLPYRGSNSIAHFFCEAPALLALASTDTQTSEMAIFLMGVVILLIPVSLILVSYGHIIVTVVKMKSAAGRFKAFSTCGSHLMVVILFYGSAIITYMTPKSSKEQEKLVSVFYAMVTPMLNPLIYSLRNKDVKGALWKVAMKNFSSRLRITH
How it was run: (§1)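 Whether a receptor–molecule pair is responsive (active) rests on the original authors' judgment that its measured signal was statistically different from baseline. Pairs without that judgment are non-responsive (inactive). Sources used varied assay methods, commonly transient luciferase assays in mammalian cell lines.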

UniProt Q8VG77 = molecular target: T2, UniProt Q8VG77
T2 sequence (whole entry): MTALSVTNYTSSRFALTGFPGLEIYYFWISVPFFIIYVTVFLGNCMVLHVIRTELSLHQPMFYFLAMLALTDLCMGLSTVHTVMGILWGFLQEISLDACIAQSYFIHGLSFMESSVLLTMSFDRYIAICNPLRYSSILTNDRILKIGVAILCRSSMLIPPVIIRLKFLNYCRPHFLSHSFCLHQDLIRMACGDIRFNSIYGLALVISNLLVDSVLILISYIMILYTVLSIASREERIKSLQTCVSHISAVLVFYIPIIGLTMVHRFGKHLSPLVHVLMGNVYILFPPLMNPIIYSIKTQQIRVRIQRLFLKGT
How it was run: as §1

UniProt Q8VG96 = molecular target: T3, UniProt Q8VG96
T3 sequence (whole entry): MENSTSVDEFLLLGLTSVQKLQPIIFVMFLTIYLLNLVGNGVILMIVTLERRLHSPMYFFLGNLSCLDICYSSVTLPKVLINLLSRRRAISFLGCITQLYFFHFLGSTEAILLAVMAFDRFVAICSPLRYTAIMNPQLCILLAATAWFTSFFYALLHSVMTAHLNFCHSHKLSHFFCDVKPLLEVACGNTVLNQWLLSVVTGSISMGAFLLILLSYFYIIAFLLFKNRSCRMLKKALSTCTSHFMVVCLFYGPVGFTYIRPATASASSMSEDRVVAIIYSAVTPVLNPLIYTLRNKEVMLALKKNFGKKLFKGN
How it was run: as §1

UniProt Q8VG27 = molecular target: T4, UniProt Q8VG27
T4 sequence (whole entry): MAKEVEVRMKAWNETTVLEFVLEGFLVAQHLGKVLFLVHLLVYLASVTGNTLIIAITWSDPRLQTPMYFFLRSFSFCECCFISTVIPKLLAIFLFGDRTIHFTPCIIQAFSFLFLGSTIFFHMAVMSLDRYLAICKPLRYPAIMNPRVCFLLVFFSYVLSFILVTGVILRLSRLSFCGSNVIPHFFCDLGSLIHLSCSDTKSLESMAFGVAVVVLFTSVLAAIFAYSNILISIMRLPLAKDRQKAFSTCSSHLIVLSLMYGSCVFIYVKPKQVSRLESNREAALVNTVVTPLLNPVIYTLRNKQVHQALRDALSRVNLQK
How it was run: as §1

UniProt Q8VG53 = molecular target: T5, UniProt Q8VG53
T5 sequence (whole entry): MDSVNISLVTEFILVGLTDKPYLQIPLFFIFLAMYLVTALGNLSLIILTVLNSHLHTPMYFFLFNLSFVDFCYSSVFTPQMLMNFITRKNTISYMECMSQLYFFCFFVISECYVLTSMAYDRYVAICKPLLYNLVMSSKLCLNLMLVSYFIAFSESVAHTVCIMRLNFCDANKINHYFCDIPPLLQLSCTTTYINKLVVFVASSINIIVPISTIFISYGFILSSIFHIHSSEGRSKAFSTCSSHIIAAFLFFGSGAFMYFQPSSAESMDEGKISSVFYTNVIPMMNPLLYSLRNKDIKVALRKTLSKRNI
How it was run: as §1

UniProt Q8VG64 = molecular target: T6, UniProt Q8VG64
T6 sequence (whole entry): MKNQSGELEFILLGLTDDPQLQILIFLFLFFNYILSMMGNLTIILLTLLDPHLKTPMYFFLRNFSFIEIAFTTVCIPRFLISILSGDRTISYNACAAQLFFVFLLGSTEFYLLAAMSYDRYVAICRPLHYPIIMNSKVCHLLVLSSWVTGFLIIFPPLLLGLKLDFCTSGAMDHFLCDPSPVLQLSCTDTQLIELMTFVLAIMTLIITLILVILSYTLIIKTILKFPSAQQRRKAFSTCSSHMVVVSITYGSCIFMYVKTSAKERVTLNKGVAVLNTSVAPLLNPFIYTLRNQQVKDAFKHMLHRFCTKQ
How it was run: as §1

UniProt Q8VGB9 = molecular target: T7, UniProt Q8VGB9
T7 sequence (whole entry): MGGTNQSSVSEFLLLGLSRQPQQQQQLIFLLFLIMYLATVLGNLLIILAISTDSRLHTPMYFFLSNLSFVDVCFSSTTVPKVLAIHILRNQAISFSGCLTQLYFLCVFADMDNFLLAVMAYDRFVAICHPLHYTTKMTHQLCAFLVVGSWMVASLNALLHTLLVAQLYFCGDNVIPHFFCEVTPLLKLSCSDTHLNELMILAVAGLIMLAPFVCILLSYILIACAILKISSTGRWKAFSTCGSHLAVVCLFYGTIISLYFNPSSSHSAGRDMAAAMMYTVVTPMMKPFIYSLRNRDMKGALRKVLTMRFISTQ
How it was run: as §1

UniProt Q8VG28 = molecular target: UniProt Q8VG28
How it was run: as §1

Measured: odorant receptor agonist call;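 also: active if original authors judged signal statistically different from baseline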

Sequence of UniProt Q8VG28 (Q8VG28 as listed by the source): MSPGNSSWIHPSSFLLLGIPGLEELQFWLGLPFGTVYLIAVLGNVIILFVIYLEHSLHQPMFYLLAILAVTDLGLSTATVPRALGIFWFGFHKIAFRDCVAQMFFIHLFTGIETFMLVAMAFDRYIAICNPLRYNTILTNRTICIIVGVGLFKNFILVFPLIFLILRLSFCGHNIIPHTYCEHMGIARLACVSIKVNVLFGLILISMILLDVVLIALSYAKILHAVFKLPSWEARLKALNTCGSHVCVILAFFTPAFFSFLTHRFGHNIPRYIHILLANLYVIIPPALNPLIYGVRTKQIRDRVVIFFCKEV

O=c1ccc2ccccc2o1
active: UniProt Q8VG96
inactive: UniProt Q8VG49 | UniProt Q8VG77

CCCC=O
inactive: UniProt Q8VG27 | UniProt Q8VG53 | UniProt Q8VG64 | UniProt Q8VGB9

CCN(CC)CC
inactive: UniProt Q8VG27 | UniProt Q8VG53 | UniProt Q8VG64 | UniProt Q8VGB9

CC(=O)C=CC1=C(C)CCCC1(C)C
inactive: UniProt Q8VG27 | UniProt Q8VG53 | UniProt Q8VG64 | UniProt Q8VGB9

O=C([O-])CCCCC(=O)[O-].[H+].[H+]
inactive: UniProt Q8VG28

CCCC(C)=O
inactive: UniProt Q8VG28 | UniProt Q8VG49 | UniProt Q8VG77 | UniProt Q8VG96

CCC(C(=O)O)c1ccccc1 (configuration not stated)
inactive: UniProt Q8VG49 | UniProt Q8VG77 | UniProt Q8VG96

CCCCOC(=O)C(C)OC(=O)CCC (configuration not stated)
inactive: UniProt Q8VG49 | UniProt Q8VG77 | UniProt Q8VG96

CCc1ccc(O)cc1
inactive: UniProt Q8VG27 | UniProt Q8VG53 | UniProt Q8VG64 | UniProt Q8VGB9

CSSSC
inactive: UniProt Q8VG27 | UniProt Q8VG53 | UniProt Q8VG64 | UniProt Q8VGB9

CC(=O)OCc1ccc2c(c1)OCO2
inactive: UniProt Q8VG27 | UniProt Q8VG53 | UniProt Q8VG64 | UniProt Q8VGB9

O=C(O)CCCCBr
inactive: UniProt Q8VG28

CCCCOC(=O)CCC
inactive: UniProt Q8VG28

CCCCCCCOC(=O)C(C)C
inactive: UniProt Q8VG27 | UniProt Q8VG53 | UniProt Q8VG64 | UniProt Q8VGB9

C=C(C)C1CCC(C)C(O)C1 (configuration not stated)
inactive: UniProt Q8VG27 | UniProt Q8VG53 | UniProt Q8VG64 | UniProt Q8VGB9

CCSCC
inactive: UniProt Q8VG27 | UniProt Q8VG53 | UniProt Q8VG64 | UniProt Q8VGB9
